Bioassay records: PubChem, several laboratories
In the library only some 2.4% were active in any assay of this set; here they are far more common.
Apaf1 inhib = blocks human Apaf-1 apoptosome activity; O14727; reconstituted apoptosome caspase-3 activity, DEVD-Rh110 fluorescence; AID 489030; 330,000 compounds, 0.71% hits; inhibition, % at 20 µM; active means inhibition of at least 40% at 20 µM
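Material: biochemical Apaf-1 apoptosome reconstitution. Medium: Hepes buffer, pH 7.5. Also added: cytochrome c activation, bis-DEVD rhodamine 110 substrate. Timing: 30 min compound preincubation, 50 min activation, room temperature. Measured by: rhodamine 110 fluorescence at Ex 480/Em 540 nm.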
FID counter = displaces DNA intercalator in HCV helicase counter-screen; inhibition, % at 7.9 µM; 290,000 compounds, 0.17% hits; DNA fluorescent intercalator displacement, fluorescence; in the data active means inhibition above about 37%;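 further: higher means more ethidium bromide displaced from hairpin DNA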
ANO1 activ = activators or potentiators of mouse TMEM16A chloride channel | Q8BHY3 | HEK293 TMEM16A/YFP-H148Q/I152L, iodide quench fluorescence; active compounds read low | B-score at 10 µM | 340,000 compounds, 0.3% hits | AID 623877;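 active means fluorescence-ratio B-score plate-corrected deviation score at least 3 library SD below zero, with starting fluorescence score within 5 deviations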;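 further: channel opened by trigger with iodide after compound preincubation; score built on the fluorescence ratio of max minus min over baseline; more negative score means more quench and so TMEM16A activation or potentiation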
UBC13 polyUb = human UBC13 polyubiquitination inhibition | P61088 | UBC13 polyubiquitin chain formation, TR-FRET | inhibition, % at 20 µM | 330,000 compounds, 0.47% hits; in the data active means inhibition above about 45%, passing the limit was not always enough
Target sequence (P61088 whole entry, looked up): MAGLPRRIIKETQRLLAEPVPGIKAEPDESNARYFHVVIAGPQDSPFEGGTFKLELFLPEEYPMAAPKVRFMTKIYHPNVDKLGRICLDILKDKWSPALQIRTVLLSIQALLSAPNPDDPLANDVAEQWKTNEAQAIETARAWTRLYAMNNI
TMEM16A inh = inhibitors of mouse TMEM16A calcium-activated chloride channel; Q8BHY3; HEK293 TMEM16A/YFP iodide influx fluorescence, ionomycin; normalized B-score (activity score, 25-100; higher = stronger inhibition) at 10 µM; 310,000 compounds, 1.2% hits; AID 588511;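 active means ratio plate-corrected score three or more library SD toward inhibition, starting fluorescence score within five deviations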;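 further: score derived from kinetic fluorescence span divided by baseline fluorescence per well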
Apaf-1 inh conf2 = Apaf-1 inhibition, single-dose confirmed. shares compounds with Apaf1 inhib. reconstituted apoptosome, caspase-3 DEVD-Rh110 fluorescence. inhibition, % at 20 µM. 1,800 compounds, 25% hits. AID 504614;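 active means mean inhibition of at least 40% at 20 µM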
Rh110 interf inh = counter-screen for Apaf-1 inhibitors: fluorescence interference; shares compounds with Apaf1 inhib; Rh110 fluorescence interference, quenched caspase reaction; activation (fluorescence interference), % at 20 µM; 1,800 tested, under 10 active; AID 504615;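 active means signal rise of 40% or more at 20 µM, treated as a fluorescence artifact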
Fluor interf inh = shows fluorescence interference in the Apaf-1 inhibitor assay format | shares compounds with Apaf1 inhib | fluorescence interference counterscreen, Apaf-1 assay format | IC50, µM | 460 tested, under 10 active; call rule not given here
Each line names hits and unclear results; the compound was inactive in the other large screens (follow-up assays come after a bar, where shown).

Cc1ccc(NC2=C(NC(=O)c3ccccc3)C(=O)c3ccccc3C2=O)cc1Cl	Apaf1 inhib 67.3 | Apaf-1 inh conf2 64.4 | Rh110 interf inh inactive | Fluor interf inh inactive
CC1=NN(c2ccccc2)C(=O)/C1=C\c1ccc(Br)s1	Apaf1 inhib 96.0 | Apaf-1 inh conf2 inactive | Rh110 interf inh inactive
CCC(C)C(NC(=O)OCc1ccccc1)C(=O)NC(Cc1ccc(O)cc1)C(=O)OC (stereo not drawn)	none
COC(=O)CCC(=O)OC1(C)C(=O)C=C2C=C(C3CC3)N(c3ccc(CO)cc3)C=C2C1=O (stereo not drawn)	none (no result: FID counter, ANO1 activ)
O=C(N=Nc1c(O)[nH]c2ccccc12)Nc1ccccc1	none (no result: Apaf1 inhib, FID counter, UBC13 polyUb, TMEM16A inh)
C=CCc1cccc(/C=N/NC(=O)CNc2cccc3ccccc23)c1O	Apaf1 inhib 96 | Apaf-1 inh conf2 inactive | Rh110 interf inh inactive
O=[N+]([O-])c1cc2c(cc1C=Nc1ccccc1)OCO2	Apaf1 inhib 47.7 | Apaf-1 inh conf2 inactive | Rh110 interf inh inactive
CC1=NN(c2ccccc2)C(=O)/C1=C/c1cccs1	Apaf1 inhib 89.9 | Apaf-1 inh conf2 inactive | Rh110 interf inh inactive
Cc1[nH]n(-c2ccccc2)c(=O)c1C(c1ccccc1[N+](=O)[O-])C(C#N)C#N (stereo not drawn)	none
O=C1c2ccccc2C(=O)c2c1ccc1c(=O)n(C3CCCCC3)[nH]c21	none
CCC(CC)c1nnc(NC(=O)CN2C(=O)c3ccccc3C2=O)s1	Apaf1 inhib 86.8 | Apaf-1 inh conf2 inactive | Rh110 interf inh inactive
CC(=O)N1CCN(C(=S)Nc2ccc(SC(F)F)cc2)CC1	Apaf1 inhib 96.0 | Apaf-1 inh conf2 inactive | Rh110 interf inh inactive
COC(=O)CCC(=O)OC1(C)C(=O)C=C2C=C(C3CC3)N(C3CC3)C=C2C1=O (stereo not drawn)	Apaf1 inhib 53.6 (no result: FID counter) | Apaf-1 inh conf2 inactive | Rh110 interf inh inactive
Cc1ccc(C(C[N+](=O)[O-])c2c(C)[nH]n(-c3ccccc3)c2=O)cc1 (stereo not drawn)	Apaf1 inhib 93.4 | Apaf-1 inh conf2 44.4 | Rh110 interf inh inactive | Fluor interf inh inactive
O=c1[nH]c(N2CCOCC2)cc2ccccc12	Apaf1 inhib 92.5 (no result: FID counter) | Apaf-1 inh conf2 74.0 | Rh110 interf inh inactive | Fluor interf inh inactive
COc1cccc(-c2cc(=O)[nH][nH]2)c1	none
CCOC(=O)Cn1nc(C)c(NC(=O)COc2ccc(OC)cc2)c1C	none
CCOc1cccc(-c2cc(=O)[nH][nH]2)c1	Apaf1 inhib 43.9 | Apaf-1 inh conf2 inactive | Rh110 interf inh inactive
CC(C)CNC(=O)c1cc(S(=O)(=O)N2CCOCC2)ccc1N1CCCC1	none
O=C1C(Cl)=C(NCc2cccnc2)C(=O)c2ccccc21	Apaf1 inhib 84.7 | Apaf-1 inh conf2 64.9 | Rh110 interf inh inactive | Fluor interf inh inactive
Cc1cccc(NC(=O)Cn2c(O)c(N=NC(N)=S)c3ccccc32)c1	none
O=C(CSc1nc2ccccc2o1)Nc1nc2ccccc2s1	none
CC1=NN(c2ccccc2)C(=O)/C1=C/c1ccc(Cl)cc1	Apaf1 inhib 95.9, TMEM16A inh 25 | Apaf-1 inh conf2 inactive | Rh110 interf inh inactive
Cn1nnc2cc(NC(=O)Nc3cccc(C(F)(F)F)c3)ccc21	none
COc1ccc(NCc2cc3cc(OC)ccc3[nH]c2=O)cc1	Apaf1 inhib 47.3 | Apaf-1 inh conf2 61.7 | Rh110 interf inh inactive | Fluor interf inh inactive
COc1ccccc1N1CCN(CCCOc2ccc(F)cc2)CC1	none
CC(=O)Nc1c(S(=O)(=O)c2ccccc2)c2nc3ccccc3nc2n1Cc1ccccc1	Apaf1 inhib 60 | Apaf-1 inh conf2 inactive | Rh110 interf inh inactive
COc1ccc(NC(=O)NNc2cc(N3CCOCC3)nc(N3CCOCC3)n2)cc1	Apaf1 inhib 51.6 | Apaf-1 inh conf2 inactive | Rh110 interf inh inactive
CCc1nnc(NC(=O)CCNC(=O)c2ccco2)s1	none
COc1ccc(S(=O)(=O)N(C)C)cc1NC(=O)c1ccc(OCC(=O)N2CCOCC2)c(OC)c1	none (no result: FID counter)
CCOc1cc(/C=C2/C(=O)N(c3ccccc3)N=C2C)ccc1OC(=O)c1ccco1	Apaf1 inhib 96.9 | Apaf-1 inh conf2 inactive | Rh110 interf inh inactive
CS(=O)(=O)N(CC(=O)N1CCCCCC1)c1cccc(F)c1	none
[O-]/C(=C(\C(=S)Nc1cccc2ccccc12)[n+]1ccccc1)c1ccc(Cl)s1	Apaf1 inhib 47.0 | Apaf-1 inh conf2 inactive | Rh110 interf inh inactive
CCCC1=Nc2cc(C(=O)NCCCOCC)ccc2Sc2ccccc21	Apaf1 inhib 45.4 | Apaf-1 inh conf2 inactive | Rh110 interf inh inactive
FC(F)(F)c1nc2ccccc2n2c(-c3ccc(Cl)cc3)nnc12	none
Cc1ccc(C)c(S(=O)(=O)/N=C2\C=C(NS(=O)(=O)c3ccccc3)C(=O)c3ccccc32)c1	Apaf1 inhib 78, TMEM16A inh 100 | Apaf-1 inh conf2 59 | Rh110 interf inh inactive
CCc1ccc(OCC(=O)N/N=C2\CC(=O)c3ccccc32)cc1	Apaf1 inhib 84 | Apaf-1 inh conf2 54 | Rh110 interf inh inactive | Fluor interf inh inactive
COCCNC(=S)N(CCc1c(C)[nH]c2ccc(F)cc12)Cc1cccs1	none
COC(=O)Cc1cc(=O)[nH]c(/N=C(\N)Nc2ccccc2)n1	none
OC(CNc1nc(-c2cccnc2)nc2ccccc12)c1ccccc1 (stereo not drawn)	none
O=C(COC(=O)c1cnccn1)c1cccc([N+](=O)[O-])c1	none
Cc1cc(NC(=O)CSCC(=O)OCc2nnc(-c3ccc(F)cc3)o2)no1	none (no result: FID counter, TMEM16A inh)
C#CCOCCOCCOCCNc1nc(N2CCN(C(=O)Cn3cc(CCCCN)nn3)CC2)nc(N2CCN(C(=O)[C@H](CCCCN)n3cc(CCCC)nn3)CC2)n1	Apaf1 inhib 41.4 (no result: FID counter) | Apaf-1 inh conf2 inactive | Rh110 interf inh inactive
COc1ccccc1C(=O)Nc1ccc(Oc2nnc(-c3ccc(C)cc3)c3ccccc23)cc1	Apaf1 inhib 40.1 | Apaf-1 inh conf2 inactive | Rh110 interf inh inactive
Cc1sc2nc(N3CCOCC3)[nH]c(=O)c2c1-c1ccccc1	none
COc1ccc2nc3ccccc3nc2c1N	Apaf1 inhib 92 | Apaf-1 inh conf2 inactive | Rh110 interf inh inactive
NC(=O)c1ccc(Br)c(S(=O)(=O)N2CCCCC2)c1	none
COc1cccc(CNC(=O)Cn2c(=O)c3cccn3c3ccccc32)c1	none
COc1cccc(OCC(=O)Nc2ccccc2C(=O)Nc2ccc(C(=O)O)cc2)c1	none
Nc1ccc(Oc2ncccn2)cc1	Apaf1 inhib 44 | Apaf-1 inh conf2 52 | Rh110 interf inh inactive | Fluor interf inh inactive
COc1ccc(OC)c(NC(=O)CCN2C(=O)c3cccc([N+](=O)[O-])c3C2=O)c1	none
